Test results published in ChEMBL document CHEMBL1121856, “Sulfur analogues of psychotomimetic agents. Monothio analogues of mescaline and isomescaline” (J Med Chem, 1981).

Legend:
Homo sapiens = species on record: Homo sapiens; test: Compound was tested for the psychotropic effect in human (activity is expressed in mescaline unit); format: functional
Outline: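 Healthy adult volunteers (32–65 y, experienced with psychotropic drugs) received the hydrochloride orally. Dosing began at 2 mg and rose in small increments (1.6:1) at trials spaced about 1 week apart until an effective level was found. Mescaline units are the effective dose of mescaline divided by that of the compound, both determined in man. A "less than" value means no activity at doses that would give that MU.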

[1] = target: T1, monoamine oxidase (bovine plasma amine oxidase) (Bos taurus, UniProt P21398+P56560); test: In vitro bovine plasma monoamine oxidase deamination with semicarbazide; format: cell-free; conditions: cattle, with semicarbazide (concentration not stated), read-out: MAO deamination
T1 sequence (P56560 whole entry): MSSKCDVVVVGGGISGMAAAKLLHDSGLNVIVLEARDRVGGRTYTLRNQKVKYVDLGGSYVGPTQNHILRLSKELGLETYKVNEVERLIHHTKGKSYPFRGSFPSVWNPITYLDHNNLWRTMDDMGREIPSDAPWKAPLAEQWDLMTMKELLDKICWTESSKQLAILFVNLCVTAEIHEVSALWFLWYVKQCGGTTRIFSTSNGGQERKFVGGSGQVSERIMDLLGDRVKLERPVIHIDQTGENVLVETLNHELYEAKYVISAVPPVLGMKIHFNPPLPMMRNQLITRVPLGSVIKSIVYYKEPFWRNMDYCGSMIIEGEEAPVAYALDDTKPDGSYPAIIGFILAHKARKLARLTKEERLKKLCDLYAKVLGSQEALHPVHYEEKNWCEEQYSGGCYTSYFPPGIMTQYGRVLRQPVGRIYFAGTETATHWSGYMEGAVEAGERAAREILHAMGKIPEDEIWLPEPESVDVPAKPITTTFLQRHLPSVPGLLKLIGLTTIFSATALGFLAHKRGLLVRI
T1 sequence (P21398 whole entry): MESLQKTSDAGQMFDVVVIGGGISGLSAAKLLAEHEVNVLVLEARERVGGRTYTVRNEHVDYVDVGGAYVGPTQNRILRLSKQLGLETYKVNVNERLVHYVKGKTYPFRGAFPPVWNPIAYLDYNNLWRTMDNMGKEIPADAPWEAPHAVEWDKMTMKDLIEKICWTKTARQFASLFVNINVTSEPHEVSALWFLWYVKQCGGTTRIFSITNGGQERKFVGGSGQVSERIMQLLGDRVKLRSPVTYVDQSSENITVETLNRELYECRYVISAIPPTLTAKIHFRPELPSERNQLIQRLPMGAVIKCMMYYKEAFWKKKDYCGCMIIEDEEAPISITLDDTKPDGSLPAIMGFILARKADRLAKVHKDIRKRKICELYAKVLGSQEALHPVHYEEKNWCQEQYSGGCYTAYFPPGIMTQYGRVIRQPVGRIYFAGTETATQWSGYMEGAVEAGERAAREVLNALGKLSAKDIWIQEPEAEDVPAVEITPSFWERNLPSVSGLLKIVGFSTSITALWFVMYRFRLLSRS
Outline: (§1)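 Amines at 50 μM in 0.1 M phosphate buffer, pH 7.4, with 0.01 unit bovine plasma MAO and 50 μM semicarbazide, in duplicate, 1 h at 37 °C. Stopped with 0.5 N NaOH, internal standard added, extracted into CH2Cl2. Remaining amine measured by GC as heptafluorobutyryl derivatives, quantitated by peak-height ratio against enzyme-free standards.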

[2] = target: T1, monoamine oxidase (bovine plasma amine oxidase); test: In vitro bovine plasma monoamine oxidase deamination without semicarbazide; format: cell-free; conditions: cattle, read-out: MAO deamination
Outline: as §1, with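 “MAO, no” for “MAO and 50 μM”, “GC (OV-101, 185 °C)” for “GC”, “standards prepared without enzyme.” for “enzyme-free standards.”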

Row | Structure (SMILES) | Human potency (Homo sapiens) | metabolised [1] | metabolised [2]
1 | COc1ccc(CCN)cc1OC | <1 MU | 16% | 64%
2 | COc1cc(CCN)cc(SC)c1OC | 6 MU |  | 60%
3 | COc1c(CCN)ccc(SC)c1OC | <2 MU |  | 40%
4 | COc1ccc(CCN)c(OC)c1SC | <2 MU |  | 31%
5 | COc1cc(CCN)cc(OC)c1SC | 12 MU |  | 56%
6 | COc1ccc(CCN)c(OC)c1OC | <1 MU | 4% | 55%
7 | COc1ccc(CCN)c(SC)c1OC | <2 MU | 10% | 78%
8 | COc1cc(CCN)cc(OC)c1OC [MESCALINE] | 1 MU | 1% | 21%
